Experimental data from ChEMBL document CHEMBL1821605, “4-Quinazolinyloxy-diaryl ureas as novel BRAFV600E inhibitors” (Bioorg Med Chem Lett, 2011).
Calls of active or inactive are those of the source. The rule behind the calls is not given here.

Assays:
[1] = test system: Mus musculus; experiment: Inhibition of BRAF V600E mutant-dependent MEK phosphorylation in Colo205 cells xenografted in nude mouse at 100 mg/kg, po bid for 5 days measured at 24 hrs post-dose; assay type: functional; conditions: COLO 205
[2] = test system: COLO 205; experiment: Antitumor activity against human COLO205 cells xenografted in nude mouse assessed as tumor stasis at 100 mg/kg, po bid upto 15 days; assay type: functional, organism-based; parameters: dose 100 mg/kg
Outline: (§1)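 Mice bearing Colo-205 tumors were dosed orally bid at 30, 55 or 100 mg/kg and compared with a vehicle control group. Tumor growth was followed over the dosing period, […]. Outcomes recorded were stasis, regrowth, incidence of regressions and % growth inhibition. Significance was tested against vehicle.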

[3] = molecular target: T1, Serine/threonine-protein kinase B-raf (Homo sapiens, UniProt P15056, V600E); experiment: Inhibition of BRAF V600E mutant-dependent MEK phosphorylation in A375 cells; assay type: cell-based, A-375
T1 sequence (P15056 2-766 V600E limits assumed): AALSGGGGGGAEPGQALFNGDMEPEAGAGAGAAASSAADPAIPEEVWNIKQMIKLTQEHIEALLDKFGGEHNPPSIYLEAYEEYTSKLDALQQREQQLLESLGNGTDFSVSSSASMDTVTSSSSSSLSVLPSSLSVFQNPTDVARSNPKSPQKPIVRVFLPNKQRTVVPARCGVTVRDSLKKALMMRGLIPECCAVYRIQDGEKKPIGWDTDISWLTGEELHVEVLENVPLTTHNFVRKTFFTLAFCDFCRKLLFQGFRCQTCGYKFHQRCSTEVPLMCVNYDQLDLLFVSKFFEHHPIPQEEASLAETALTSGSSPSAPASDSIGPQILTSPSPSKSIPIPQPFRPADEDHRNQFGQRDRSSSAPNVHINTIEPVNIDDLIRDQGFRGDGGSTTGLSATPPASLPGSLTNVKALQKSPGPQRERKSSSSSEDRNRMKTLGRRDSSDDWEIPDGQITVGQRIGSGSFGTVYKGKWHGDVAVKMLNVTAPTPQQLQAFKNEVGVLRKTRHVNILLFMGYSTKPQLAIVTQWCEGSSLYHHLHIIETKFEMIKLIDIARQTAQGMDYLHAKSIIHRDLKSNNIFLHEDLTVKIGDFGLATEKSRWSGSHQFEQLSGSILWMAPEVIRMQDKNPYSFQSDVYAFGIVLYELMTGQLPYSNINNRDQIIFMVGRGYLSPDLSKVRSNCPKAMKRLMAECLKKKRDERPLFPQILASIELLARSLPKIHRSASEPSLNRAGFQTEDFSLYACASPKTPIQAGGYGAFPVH

[4] = molecular target: T1, Serine/threonine-protein kinase B-raf; experiment: Binding affinity to BRAF V600E mutant
[5] = AUC in mouse plasma at 30 mg/kg, po; assay type: ADME, organism-based; parameters: dose 30 mg/kg, route oral
Outline: (§2)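 Compound given orally to mice at the stated dose. Plasma exposure reported as AUC in μM × h.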

[6] = test system: Mus musculus; experiment: Inhibition of BRAF V600E mutant-dependent MEK phosphorylation in Colo205 cells xenografted in nude mouse at 100 mg/kg, po bid for 5 days measured at 10 hrs post-dose; assay type: functional; conditions: COLO 205
Outline: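 Colo-205 xenograft mice were dosed orally at 100 mg/kg bid. On day 5 of dosing, tumor tissue was collected 10 h post-dose and phosphorylated MEK levels were measured against vehicle.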

[7] = test system: COLO 205; experiment: Antitumor activity against human COLO205 cells xenografted in nude mouse assessed as tumor regression at 100 mg/kg, po bid upto 15 days; assay type: functional; outline: as §1
[8] = test system: Mus musculus; experiment: Inhibition of BRAF V600E mutant-dependent MEK phosphorylation in Colo205 cells xenografted in nude mouse assessed as compound concentration in tumor required for maximum % inhibition; assay type: functional
[9] = test system: Mus musculus; experiment: Toxicity in nude mouse xenografted with human COLO205 cells assessed as body weight loss at 30 to 100 mg/kg, po bid upto 15 days; assay type: organism-based, COLO 205; parameters: dose 30-100 mg/kg, route oral; conditions: in vivo, 360 h
Outline: (§3)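 Body weight was monitored in Colo-205 xenograft-bearing mice during oral bid dosing, with maximum % loss recorded. Monitoring continued after dosing stopped to assess reversibility.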

[10] = Oral bioavailability in rat; assay type: ADME, organism-based; conditions: in vivo
Outline: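 Oral bioavailability (%F) was measured in rats, generally dosing the hydrochloride salt; some compounds were given as free base.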

[11] = test system: Mus musculus; experiment: Inhibition of BRAF V600E mutant-dependent MEK phosphorylation in Colo205 cells xenografted in nude mouse assessed as compound concentration in plasma required for maximum % inhibition; assay type: functional
[12] = test system: COLO 205; experiment: Antitumor activity against human COLO205 cells xenografted in nude mouse assessed as tumor stasis at > 100 mg/kg, […]; assay type: functional, organism-based; parameters: dose 100 mg/kg
[13] = test system: COLO 205; experiment: Antitumor activity against human COLO205 cells xenografted in nude mouse assessed as tumor stasis at 55 mg/kg, po bid upto 8 days; assay type: functional, organism-based; parameters: dose 55 mg/kg; outline: as §1
[14] = test system: COLO 205; experiment: Antitumor activity against human COLO205 cells xenografted in nude mouse assessed as tumor stasis at 100 mg/kg, po bid upto 8 days; assay type: functional, organism-based; parameters: dose 100 mg/kg; outline: as §1
[15] = test system: COLO 205; experiment: Antitumor activity against human COLO205 cells xenografted in nude mouse assessed as tumor growth inhibition at 55 mg/kg, po bid upto 8 days; assay type: functional; conditions: COLO 205, 192 h, read-out: TGI; outline: as §1
[16] = test system: COLO 205; experiment: Antitumor activity against human COLO205 cells xenografted in nude mouse assessed as tumor growth inhibition at 100 mg/kg, po bid upto 8 days; assay type: functional; conditions: COLO 205, 192 h, read-out: TGI; outline: as §1
[17] = test system: Mus musculus; experiment: Toxicity in nude mouse xenografted with human COLO205 cells assessed as body weight loss at 10 to 100 mg/kg, po bid upto 15 days; assay type: organism-based, COLO 205; parameters: dose 10-100 mg/kg, route oral; conditions: in vivo, 360 h; outline: as §3
[18] = test system: COLO 205; experiment: Antitumor activity against human COLO205 cells xenografted in nude mouse assessed as complete suppression of tumor regrowth at 100 mg/kg, po bid before 15 days; assay type: functional, organism-based; parameters: dose 100 mg/kg; outline: as §1
[19] = AUC in mouse plasma at 100 mg/kg, po; assay type: ADME, organism-based; parameters: dose 100 mg/kg, route oral; outline: as §2

| Compound | IC50 [3] [nM] | Kd [4] [nM] | bioavailability [10] [%] | also measured |
| --- | --- | --- | --- | --- |
| COc1cc2ncnc(Oc3cccc(NC(=O)Nc4cc(C(C)(C)C)on4)c3)c2cc1OC [listing 1 of 2 here] |  |  |  | inhibition [1]: inactive; Activity [2]: Active |
| COc1cc2ncnc(Oc3cccc(NC(=O)Nc4ccc(Cl)c(C(F)(F)F)c4)c3)c2cc1OC | 696 | 98 |  |  |
| COc1cc2ncnc(Oc3cccc(NC(=O)Nc4cc(C(C)(C)C)on4)c3)c2cc1OC.Cl |  |  | 49 | AUC [5]: 12.5 µM·h; inhibition in vivo at 100 mg/kg [6]: ≥ 50%; Activity [7]: 55%; Activity [8]: 24 µM; Activity [9]: 8%; Activity [11]: 2.5 µM |
| COc1cc2ncnc(Oc3cccc(NC(=O)Nc4cc(C(C)(C)C)on4)c3)c2cc1OCCCN1CCOCC1 | 36 | 29 |  |  |
| COc1cc2c(Oc3cccc(NC(=O)Nc4cc(C(C)(C)C)on4)c3)ncnc2cc1OCCCN1CCOCC1 | 96 | 56 | 18 |  |
| COc1cc2ncnc(Oc3cccc(NC(=O)Nc4cccc(C(F)(F)F)c4)c3)c2cc1OC | 1660 | 46 |  |  |
| COc1cc2ncnc(Sc3cccc(NC(=O)Nc4cc(C(C)(C)C)on4)c3)c2cc1OC [listing 1 of 2 here] |  |  |  | Activity [12]: inactive; Activity [13]: Active; Activity [14]: Active |
| COc1cc2ncnc(Oc3ccc(F)c(NC(=O)Nc4cc(C(C)(C)C)on4)c3)c2cc1OC | 113 | 56 |  |  |
| CCOc1cc2ncnc(Oc3cccc(NC(=O)Nc4cc(C(C)(C)C)on4)c3)c2cc1OC.Cl |  |  | 16 |  |
| CCOc1cc2c(Oc3cccc(NC(=O)Nc4cc(C(C)(C)C)on4)c3)ncnc2cc1OC | 80 | 67 |  |  |
| COc1cc2ncnc(Oc3cccc(NC(=O)Nc4cccc(C(C)(C)C)c4)c3)c2cc1OC | 333 | 36 |  |  |
| COc1cc2ncnc(Oc3cccc(NC(=O)Nc4ccc(Cl)cc4)c3)c2cc1OC | 1850 | 30 |  |  |
| COc1cc2ncnc(Oc3ccc(Cl)c(NC(=O)Nc4cc(C(C)(C)C)on4)c3)c2cc1OC | 229 | 99 |  |  |
| COc1cc2ncnc(Oc3cccc(NC(=O)Nc4cc(C(C)(C)C)on4)c3)c2cc1OCCCN1CCOCC1.Cl |  |  | 20 |  |
| COc1cc2ncnc(Nc3cccc(NC(=O)Nc4cc(C(C)(C)C)on4)c3)c2cc1OC.Cl |  |  | 1.9 |  |
| COc1cc2ncnc(Oc3cc(NC(=O)Nc4cc(C(C)(C)C)on4)ccc3F)c2cc1OC.Cl |  |  | 22 |  |
| COc1cc2ncnc(Oc3cc(NC(=O)Nc4cc(C(C)(C)C)on4)c(F)cc3F)c2cc1OC | 113 | 46 | 14 |  |
| COc1cc2ncnc(Oc3cccc(NC(=O)Nc4cc(C(C)(C)C)on4)c3)c2cc1O | 86 | 46 |  |  |
| COc1cc2ncnc(Sc3cccc(NC(=O)Nc4cc(C(C)(C)C)on4)c3)c2cc1OC [listing 2 of 2 here] | 118 | 61 |  | inhibition in vivo at 55 mg/kg [15]: 45%; inhibition in vivo at 100 mg/kg [16]: 45%; AUC [5]: 22 µM·h; inhibition in vivo at 100 mg/kg [1]: 55%; inhibition in vivo at 100 mg/kg [6]: 75%; Activity [8]: 0.2 µM; Activity [9]: Non-toxic; Activity [11]: 0.2 µM; Activity [17]: Non-toxic |
| CCOc1cc2ncnc(Oc3cccc(NC(=O)Nc4cc(C(C)(C)C)on4)c3)c2cc1OC | 173 | 82 |  |  |
| COc1cc2ncnc(Oc3cccc(NC(=O)Nc4ccc(C(C)(C)C)cc4)c3)c2cc1OC | 290 | 96 | 15 |  |
| COc1cc2ncnc(Oc3cc(NC(=O)Nc4cc(C(C)(C)C)on4)ccc3F)c2cc1OC | 62 | 72 |  |  |
| COc1cc2c(Oc3cccc(NC(=O)Nc4cc(C(C)(C)C)on4)c3)ncnc2cc1OCCN1CCOCC1 | 165 | 34 | 52 | Activity [18]: inactive; inhibition in vivo at 100 mg/kg [16]: 65%; inhibition in vivo at 100 mg/kg [1]: 50%; inhibition in vivo at 100 mg/kg [6]: 70%; Activity [8]: 11 µM; Activity [9]: Non-toxic; Activity [11]: 2 µM; AUC [19]: 48 µM·h; Activity [17]: Non-toxic |
| COc1cc2ncnc(Oc3cccc(NC(=O)Nc4cc(C(C)(C)C)on4)c3C)c2cc1OC | 179 | 38 |  |  |
| COc1cc2ncnc(Nc3ccc(NC(=O)Nc4cc(C(C)(C)C)on4)cc3)c2cc1OC.Cl |  |  | < 1 |  |
| COc1cc2ncnc(Nc3cccc(NC(=O)Nc4cc(C(C)(C)C)on4)c3)c2cc1OC | 82 | 40 |  |  |

Now from value to compound, other results behind:

| IC50 [3] [nM] | Kd [4] [nM] | bioavailability [10] [%] | Compound | also measured |
| --- | --- | --- | --- | --- |
|  |  | 13 | COCCOc1cc2c(Oc3cccc(NC(=O)Nc4cc(C(C)(C)C)on4)c3)ncnc2cc1OC.Cl |  |
|  |  | 24 | COc1cc2ncnc(Sc3cccc(NC(=O)Nc4cc(C(C)(C)C)on4)c3)c2cc1OC.Cl |  |
|  |  | 30 | CCOc1cc2c(Oc3cccc(NC(=O)Nc4cc(C(C)(C)C)on4)c3)ncnc2cc1OC.Cl |  |
|  | 370 |  | COc1cc2ncnc(Oc3cccc(NC(=O)Nc4ccccc4)c3)c2cc1OC |  |
| 110 | 57 | < 1 | COc1cc2c(Oc3cccc(NC(=O)Nc4cc(C(C)(C)C)on4)c3)ncnc2cc1O |  |
| 100 | 57 |  | COCCOc1cc2ncnc(Oc3cccc(NC(=O)Nc4cc(C(C)(C)C)on4)c3)c2cc1OC |  |
| 52 | 38 | 11 | COc1cc2ncnc(Oc3cccc(NC(=O)Nc4cc(C(C)(C)C)on4)c3)c2cc1OCCN1CCOCC1 |  |
| 121 | 73 |  | COc1cc2ncnc(Oc3cccc(NC(=O)Nc4cc(C(C)(C)C)on4)c3)c2cc1OC [listing 2 of 2 here] |  |
| 293 | 96 |  | COc1cc2ncnc(Oc3cccc(NC(=O)Nc4cc(C(C)(C)C)on4)c3)c2cc1OCCN1CCCCC1 |  |
| 10000 | 90 |  | COc1cccc(NC(=O)Nc2cccc(Oc3ncnc4cc(OC)c(OC)cc34)c2)c1 |  |
| 59 | 48 |  | COCCOc1cc2c(Oc3cccc(NC(=O)Nc4cc(C(C)(C)C)on4)c3)ncnc2cc1OC |  |
|  |  | 56 | COCCOc1cc2ncnc(Oc3cccc(NC(=O)Nc4cc(C(C)(C)C)on4)c3)c2cc1OC.Cl |  |
|  | 478 |  | COc1cc2ncnc(Nc3ccc(NC(=O)Nc4cc(C(C)(C)C)on4)cc3)c2cc1OC |  |
